Test results published in ChEMBL document CHEMBL1122519, “Bispyridinamines: a new class of topical antimicrobial agents as inhibitors of dental plaque” (1984).

What was measured:
[1] = Compound is evaluated for stain index; format: functional
Procedure, shortened: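 Ratio of the minimum concentration staining a plaque-free ceramic hydroxylapatite plate to the minimum plaque-inhibiting concentration, both run under the same conditions. Plates got two 1-min soaks (0.1–0.001%), each followed by air-drying, then a water rinse. They were then held 24 h anaerobically at 37 °C in sucrose beef-extract medium, with or without S. mutans OMZ-61, repeated once. Staining was 1-min 1% FD&C Red No. 3, scored visually.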

[2] = tested on: Streptococcus mutans; assay: Minimum plaque inhibitory concentration using a standard test organism, Streptococcus mutans OMZ-61; format: functional, organism-based
Procedure, shortened: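 Ceramic hydroxylapatite plates were soaked twice for 1 min each in compound at […] (aqueous), air-dried and rinsed, then hung in sucrose beef-extract medium (pH 7.0) inoculated with late-log S. mutans OMZ-61. Incubation was anaerobic at 37 °C for 24 h, and treatment plus reinoculation were repeated for a second 24 h. Plaque was stained with 1% FD&C Red No. 3 and scored visually. The value is the lowest concentration giving no plaque while medium growth matched control.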

[3] = tested on: Staphylococcus aureus; assay: Minimum antimicrobial inhibitory concentration against Staphylococcus aureus; format: functional
Procedure, shortened: (§1)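 Serial twofold tube dilution in tryptose phosphate broth. Each compound was prepared as a 1000 μg/mL aqueous stock and diluted in double-strength broth, then 2×10^5 cells were added. Tubes were incubated aerobically at 37 °C for 24 h. The MIC was taken as the lowest concentration with no visible growth.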

[4] = tested on: Klebsiella pneumoniae; assay: Minimum inhibitory concentration against Klebsiella pneumonia 39645; format: functional; procedure, shortened: as §1
[5] = tested on: Proteus mirabilis; assay: Minimum antimicrobial inhibitory concentration against Proteus mirabilis MGH-1; format: functional; procedure, shortened: as §1
[6] = tested on: Pseudomonas aeruginosa; assay: Minimum antimicrobial inhibitory concentration against Pseudomonas aeruginosa MGH-2; format: functional; procedure, shortened: as §1
[7] = tested on: Escherichia coli; assay: Antimicrobial minimum inhibitory concentration against Escherichia coli 100/B22; format: functional; procedure, shortened: as §1
[8] = tested on: Escherichia coli; assay: Antimicrobial minimum inhibitory concentration against Escherichia coli AB1932-1; format: functional; procedure, shortened: as §1
[9] = tested on: Streptococcus mutans; assay: Compound is evaluated for minimal bactericidal concentration against plaque formation for Streptococcus mutans; format: functional, organism-based
Procedure, shortened: (§2)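 Preformed in vitro plaques of S. mutans NCTC 10449 or A. viscosus M-100 were grown on ceramic hydroxylapatite under anaerobic conditions at 37 °C in sucrose-supplemented medium. Plaques were immersed for 30 min at 37 °C in compound at 0.3–20 mM, rinsed, and moved to broth containing bromocresol purple. Kill was judged by no acid production, no turbidity increase and no growth on plating at 48 h. Plaques were run in quadruplicate.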

[10] = tested on: Escherichia coli; assay: Minimum inhibitory concentration against Escherichia coli (Vogel); format: functional; procedure, shortened: as §1
[11] = tested on: Actinomyces viscosus; assay: Compound is evaluated for minimal bactericidal concentration against plaque formation for Actinomyces viscosus; format: functional, organism-based; procedure, shortened: as §2

| Compound | Stain index [1] | Concentration [2] [%] | MIC [3] [µg/mL] | MIC [4] [µg/mL] | MIC [5] [µg/mL] | MIC [6] [µg/mL] | MIC [7] [µg/mL] | MIC [8] [µg/mL] | Concentration [9] [mM] | MIC [10] [µg/mL] | Concentration [11] [mM] |
| --- | --- | --- | --- | --- | --- | --- | --- | --- | --- | --- | --- |
| Br.Br.CCCCCCCCCN=c1ccn(CCCCCCCCn2ccc(=NCCCCCCCCC)cc2)cc1 | 1 | 0.004 | 1 | 2 | 3.9 | 7.8 | 2 | 2 | 2.5 | 3.9 | 2.5 |
| CCCCCCCCN=c1ccn(CCCCCCCCn2ccc(=NCCCCCCCC)cc2)cc1.Cl.Cl | 10 | 0.005 | 0.2 | 1 | 3.9 | 7.8 | 0.5 | 1 | 8.8 | 1 | 0.88 |
| Br.Br.CCCCCCCCCN=c1ccn(CCCCCCCn2ccc(=NCCCCCCCCC)cc2)cc1 | 1 | 0.004 | 0.5 | 2 | 3.9 | 15.6 | 2 | 2 | 2.86 | 1 | 7.16 |
| Br.Br.CCCCC(CC)CN=c1ccn(CCCCCn2ccc(=NCC(CC)CCCC)cc2)cc1 (centres undefined) |  | > 1 | 0.5 | > 125 | > 125 | 125 | 15.6 | 7.8 |  | 15.6 |  |
| Br.Br.c1cn(CCCCCCCCn2ccc(=NC3CCCCC3)cc2)ccc1=NC1CCCCC1 |  | > 1 | 3.9 | > 125 | > 125 | 250 | 62.5 | 31.3 |  | 62.5 |  |
| Br.Br.CCCCC(CC)CN=c1ccn(CCCCCCCn2ccc(=NCC(CC)CCCC)cc2)cc1 (centres undefined) |  | > 1 | 0.5 | 7.8 | > 125 | 125 | 3.9 | 3.9 |  | 3.9 |  |
| CS(=O)(=O)O.CS(=O)(=O)O.Clc1ccc(N=c2ccn(CCCCCCCCn3ccc(=Nc4ccc(Cl)cc4)cc3)cc2)cc1 |  | > 1 | 0.4 | 31.3 | 125 | 125 | 3.1 | 1.6 |  | 3.1 |  |
| Br.Br.CCCCC(CC)CN=c1ccn(CCCCn2ccc(=NCC(CC)CCCC)cc2)cc1 (centres undefined) |  | > 1 | 1 | > 125 | > 125 | 125 | 31.3 | 7.8 |  | 62.5 |  |
| CCCCCCCCN=c1ccn(CCCCCCCCCn2ccc(=NCCCCCCCC)cc2)cc1.Cl.Cl |  | 0.003 | 1 | 2 | 15.6 | 3.9 | 1 | 1 |  | 1 |  |
| Br.Br.c1cn(CCCCn2ccc(=NC3CCCCC3)cc2)ccc1=NC1CCCCC1 |  | > 1 | 125 | > 500 | > 500 | > 500 | 125 | 125 |  | 125 |  |
| CS(=O)(=O)O.CS(=O)(=O)O.Clc1ccc(N=c2ccn(CCCCCCn3ccc(=Nc4ccc(Cl)cc4)cc3)cc2)cc1 |  | > 1 | 3.9 | 500 | 500 | 500 | 15.6 | 3.9 |  | 15.6 |  |
| Br.Br.CCCCCCCCN=c1ccn(CCCCCCCn2ccc(=NCCCCCCCC)cc2)cc1 |  | 0.005 | 0.5 | 1 | 7.8 | 31.3 | 1 | 1 |  | 2 |  |
| Br.Br.Clc1ccc(N=c2ccn(CCCCCCCCCn3ccc(=Nc4ccc(Cl)cc4)cc3)cc2)cc1 |  | > 1 | 0.6 | 7.8 | > 125 | 125 | 2 | 1 |  | 1 |  |
| CS(=O)(=O)O.CS(=O)(=O)O.Clc1ccc(N=c2ccn(CCCCCCCCCCn3ccc(=Nc4ccc(Cl)cc4)cc3)cc2)cc1 |  | > 1 | 0.4 | 3.1 | > 125 | 62.5 | 1.6 | 0.8 |  | 1.6 |  |
| CCCCCCCN=c1ccn(CCCCCCn2ccc(=NCCCCCCC)cc2)cc1.Cl.Cl |  | > 1 | 0.2 | 3.9 | > 125 | > 62.5 | 2 | 2 |  | 3.9 |  |
| Br.Br.CCCCCCCCCCN=c1ccn(CCCCCCn2ccc(=NCCCCCCCCCC)cc2)cc1 |  | 0.01 | 1 | 3.9 | 2 | 7.8 | 7.8 | 2 |  | 2 |  |
| Br.Br.CCCCC(CC)CN=c1ccn(CCCCCCCCCCn2ccc(=NCC(CC)CCCC)cc2)cc1 (centres undefined) |  | 0.003 | 0.2 | 3 | 12.1 | 48.4 | 0.8 | 0.4 |  | 1.5 |  |
| Br.Br.CCCCCCCCCCCCN=c1ccn(CCCCCCn2ccc(=NCCCCCCCCCCCC)cc2)cc1 |  | 0.1 | 7.8 | > 62.5 | > 62.5 | > 62.5 | 62.5 | > 62.5 |  | 31.3 |  |
| CCCCCCCN=c1ccn(CCCCCCCCn2ccc(=NCCCCCCC)cc2)cc1.Cl.Cl |  | 0.1 | 0.5 | 2 | 62.6 | 31.3 | 2 | 1 |  | 2 |  |
| Br.Br.c1cn(CCCCCCCn2ccc(=NC3CCCCC3)cc2)ccc1=NC1CCCCC1 |  | > 1 | 7.8 | > 125 | > 125 | 125 | > 125 | 125 |  | > 125 |  |
| Br.Br.CCCCCCN=c1ccn(CCCCCCCCCCn2ccc(=NCCCCCC)cc2)cc1 |  | > 1 | 0.2 | 3.9 | 31.3 | 31.3 | 2 | 1 |  | 2 |  |
| Br.Br.CCCCCCCCCCCCN=c1ccn(CCCCCCCCn2ccc(=NCCCCCCCCCCCC)cc2)cc1 |  | 0.1 | 7.8 | > 62.5 | 62.5 | > 62.5 | > 62.5 | 62.5 |  | 31.3 |  |
| Br.Br.Fc1ccc(N=c2ccn(CCCCCCCCn3ccc(=Nc4ccc(F)cc4)cc3)cc2)cc1 |  | > 1 | 2 | > 62.5 | > 125 | > 62.5 | 15.6 | 7.8 |  | 15.6 |  |
| Br.Br.CCCCCCCCCCN=c1ccn(CCCCCCCn2ccc(=NCCCCCCCCCC)cc2)cc1 |  | 0.01 | 1 | 7.8 | 3.9 | 7.8 | 3.9 | 3.9 |  | 3.9 |  |
| Br.Br.CCCCCCCN=c1ccn(CCCCCn2ccc(=NCCCCCCC)cc2)cc1 |  | > 1 | 0.5 | 31.3 | > 125 | 125 | 7.8 | 3.9 |  | 31.3 |  |
